The subject of assay [1] is A549. Description: Inhibition of hippo signalling protein in human A549 cells cotransfected with CTGF promoter-driven firefly luciferase and CMV promoter-driven renilla luciferase gene incubated for 24 hrs by dual-luciferase gene assay. The assay is classed as cell-based. An outline of the steps:
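Dual-luciferase reporter read-out in A549-CTGF cells after 24 h culture with compound. Firefly luciferase is expressed relative to DMSO-treated cells, set as 1. Screening used 10 µM. Values are mean ± SEM of three independent experiments.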

In assay [2] the test system is Tyrosine-protein kinase Blk (Homo sapiens), P51451 [UNDEFINED MUTATION]. Description: Inhibition of recombinant full length human BLK M287V mutant assessed as residual activity at 10 uM using poly(Glu, Tyr) 4:1 as substrate incubated for 40 mins in presence of [gamma-33ATP] by scintillation counting based radiometry assay relative to control.
Assay [3] concerns the target Cytoplasmic tyrosine-protein kinase BMX (Homo sapiens) (UniProt P51813). In words: Inhibition of recombinant full length human BMX assessed as residual activity at 10 uM using poly(Glu, Tyr) 4:1 as substrate incubated for 40 mins in presence of [gamma-33ATP] by scintillation counting based radiometry assay relative to control.
Assay [4] has as its target Calcium/calmodulin-dependent protein kinase type II subunit alpha (Homo sapiens) (UniProt Q9UQM7). In words: Inhibition of recombinant full length human CaMK2alpha assessed as residual activity at 10 uM using KKLNRTLSFAEPG as substrate incubated for 40 mins in presence of [gamma-33ATP] by scintillation counting based radiometry assay relative to control.
Assay [5] concerns Eukaryotic elongation factor 2 kinase (Homo sapiens), O00418 [H23R]. In words: Inhibition of recombinant human eEF-2K H23R mutant (2 to end residues) assessed as residual activity at 10 uM using RKKFGESEKTKTK as substrate at 40 mins in presence of [gamma-33ATP] by scintillation counting based radiometry assay relative to control.
For assay [6], the system named is Receptor tyrosine-protein kinase erbB-2 (Homo sapiens), P04626 [G778D]. In words: Inhibition of recombinant human ERBB2 G778D mutant (676 to end residues) assessed as residual activity at 10 uM using poly(Glu, Tyr) 4:1 as substrate at 40 mins in presence of [gamma-33ATP] by scintillation counting based radiometry assay relative to control.
For assay [7], the target named is Fibroblast growth factor receptor 3 (Homo sapiens) (UniProt P22607). In words: Inhibition of recombinant human FGFR3 (447 to 761 residues) assessed as residual activity at 10 uM using poly(Glu, Tyr) 4:1 as substrate at 40 mins in presence of [gamma-33ATP] by scintillation counting based radiometry assay relative to control.
Assay [8] deals with Fibroblast growth factor receptor 4 (Homo sapiens) (UniProt P22455). Description: Inhibition of recombinant human FGFR4 (442 to 755 residues) assessed as residual activity at 10 uM using poly(Glu, Tyr) 4:1 as substrate at 40 mins in presence of [gamma-33ATP] by scintillation counting based radiometry assay relative to control.
Assay [9] addresses Tyrosine-protein kinase Lck (Homo sapiens) (UniProt P06239). In words: Inhibition of recombinant full length human LCK activated assessed as residual activity at 10 uM using KVEKIGEGTYGVVYK as substrate after 40 mins in presence of [gamma-33ATP] by scintillation counting based radiometry assay relative to control.
The target of assay [10] is Serine/threonine-protein kinase STK11 (Homo sapiens) (UniProt Q15831). In words: Inhibition of recombinant human LKB1 assessed as residual activity at 10 uM using LSNLYHQGKFLQT as substrate after 40 mins in presence of [gamma-33ATP] by scintillation counting based radiometry assay relative to control.
The target in assay [11] is Myosin light chain kinase 2, skeletal/cardiac muscle (Homo sapiens) (UniProt Q9H1R3). In words: Inhibition of recombinant full length human MYLK2 assessed as residual activity at 10 uM using KKLNRTLSFAEPG as substrate measured after 40 mins in presence of [gamma33P]ATP by scintillation counting based radiometry assay relative to control.
Assay [12] addresses Serine/threonine-protein kinase PAK 1 (Homo sapiens) (UniProt Q13153). In words: Inhibition of recombinant human PAK1 (150 to end residues) assessed as residual activity at 10 uM using RRRLSFAEPG as substrate measured after 40 mins in presence of [gamma33P]ATP by scintillation counting based radiometry assay relative to control.
Assay [13] addresses [Pyruvate dehydrogenase (acetyl-transferring)] kinase isozyme 4, mitochondrial (Homo sapiens) (UniProt Q16654). In words: Inhibition of recombinant human full length PDHK4 assessed as residual activity at 10 uM using KKKYHGHSMSDPGVSYRT as substrate incubated for 40 mins in presence of [gamma33P]ATP by scintillation counting based radiometry assay relative to control.
Assay [14] addresses Serine/threonine-protein kinase pim-3 (Homo sapiens) (UniProt Q86V86). In words: Inhibition of recombinant human Pim3 (2 to end residues) assessed as residual activity at 10 uM using RSRHSSYPAG as substrate incubated for 40 mins in presence of [gamma33P]ATP by scintillation counting based radiometry assay relative to control.
For assay [15], the target named is Serine/threonine-protein kinase SBK1 (Homo sapiens) (UniProt Q52WX2). In words: Inhibition of recombinant full-length human SBK1 assessed as residual activity at 10 uM using KKLRRTLSVA as substrate incubated for 120 mins in presence of [gamma33P]ATP by scintillation counting based radiometry assay relative to control.
The target of assay [16] is Serine/threonine-protein kinase SIK1 (Homo sapiens) (UniProt P57059). Description: Inhibition of recombinant human SIK (1 to 281 residues) assessed as residual activity at 10 uM using AMARAASAAALARRR as substrate incubated for 40 mins in presence of [gamma33P]ATP by scintillation counting based radiometry assay relative to control.
For assay [17], the target named is Serine/threonine-protein kinase TBK1 (Homo sapiens) (UniProt Q9UHD2). In words: Inhibition of recombinant full length human TBK1 assessed as residual activity at 10 uM using KRRRALS(p)VASLPGL as substrate incubated for 40 mins in presence of [gamma33P]ATP by scintillation counting based radiometry assay relative to control.
Assay [18] has as its target NT-3 growth factor receptor (Homo sapiens) (UniProt Q16288). Description: Inhibition of recombinant human TRKC (510 to end residues) assessed as residual activity at 10 uM using GEEPLYWSFPAKK as substrate incubated for 40 mins in presence of [gamma33P]ATP by scintillation counting based radiometry assay relative to control.
Assay [19] deals with DNA-dependent protein kinase catalytic subunit (Homo sapiens) (UniProt P78527). In words: Inhibition of human DNA-PK assessed as residual activity at 10 uM using GST-cMyc-p53 as substrate measured after 40 mins by fluorescence assay relative to control.
Assay [20] deals with PI3-kinase p110-alpha/p85-alpha (Homo sapiens), P27986+P42336 [E542K]. Description: Inhibition of recombinant full-length human PI3K p110/p85 E542K mutant assessed as residual activity at 10 uM using phosphatidylinositol-4, 5-bisphosphate as substrate incubated for 40 mins in presence of [gamma33P]ATP by scintillation counting based radiometry assay relative to control.

These results are taken from ChEMBL document CHEMBL4334471, “Discovery of 1,8-disubstituted-[1,2,3]triazolo[4,5-c]quinoline derivatives as a new class of Hippo signaling pathway inhibitors” (Bioorg Med Chem Lett, 2019).

Sequence of Calcium/calmodulin-dependent protein kinase type II subunit alpha (Homo sapiens) (Q9UQM7 whole entry): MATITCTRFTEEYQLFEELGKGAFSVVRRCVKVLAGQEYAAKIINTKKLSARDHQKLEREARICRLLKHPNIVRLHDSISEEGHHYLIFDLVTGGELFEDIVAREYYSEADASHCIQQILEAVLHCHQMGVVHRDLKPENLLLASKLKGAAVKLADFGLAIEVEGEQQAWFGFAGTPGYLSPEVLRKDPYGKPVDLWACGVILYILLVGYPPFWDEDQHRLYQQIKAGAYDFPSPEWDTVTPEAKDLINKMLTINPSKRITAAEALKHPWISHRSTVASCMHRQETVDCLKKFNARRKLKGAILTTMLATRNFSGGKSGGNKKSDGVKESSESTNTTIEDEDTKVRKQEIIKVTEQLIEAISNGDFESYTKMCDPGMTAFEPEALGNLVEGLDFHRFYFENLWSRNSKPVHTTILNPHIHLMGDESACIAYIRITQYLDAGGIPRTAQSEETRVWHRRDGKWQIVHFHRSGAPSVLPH
Sequence of Cytoplasmic tyrosine-protein kinase BMX (Homo sapiens) (P51813 whole entry): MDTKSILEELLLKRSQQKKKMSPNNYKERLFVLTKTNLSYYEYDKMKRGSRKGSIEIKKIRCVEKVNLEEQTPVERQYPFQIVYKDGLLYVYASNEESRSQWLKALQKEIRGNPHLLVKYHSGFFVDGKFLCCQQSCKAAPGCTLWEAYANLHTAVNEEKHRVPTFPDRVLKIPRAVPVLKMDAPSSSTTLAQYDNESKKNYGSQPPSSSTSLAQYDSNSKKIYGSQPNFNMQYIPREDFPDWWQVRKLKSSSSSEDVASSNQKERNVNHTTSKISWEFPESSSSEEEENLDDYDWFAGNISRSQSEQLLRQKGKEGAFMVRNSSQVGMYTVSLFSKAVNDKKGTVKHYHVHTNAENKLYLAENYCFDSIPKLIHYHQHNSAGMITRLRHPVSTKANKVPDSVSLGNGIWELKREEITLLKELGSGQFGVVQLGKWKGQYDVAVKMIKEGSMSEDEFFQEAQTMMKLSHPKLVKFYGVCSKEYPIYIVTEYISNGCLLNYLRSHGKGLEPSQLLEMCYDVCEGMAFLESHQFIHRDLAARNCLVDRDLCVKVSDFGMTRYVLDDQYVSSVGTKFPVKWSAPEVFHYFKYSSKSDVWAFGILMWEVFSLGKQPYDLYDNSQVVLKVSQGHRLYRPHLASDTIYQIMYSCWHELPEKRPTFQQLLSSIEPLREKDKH
Sequence of Serine/threonine-protein kinase SIK1 (Homo sapiens) (P57059 whole entry, the tested form may be a part): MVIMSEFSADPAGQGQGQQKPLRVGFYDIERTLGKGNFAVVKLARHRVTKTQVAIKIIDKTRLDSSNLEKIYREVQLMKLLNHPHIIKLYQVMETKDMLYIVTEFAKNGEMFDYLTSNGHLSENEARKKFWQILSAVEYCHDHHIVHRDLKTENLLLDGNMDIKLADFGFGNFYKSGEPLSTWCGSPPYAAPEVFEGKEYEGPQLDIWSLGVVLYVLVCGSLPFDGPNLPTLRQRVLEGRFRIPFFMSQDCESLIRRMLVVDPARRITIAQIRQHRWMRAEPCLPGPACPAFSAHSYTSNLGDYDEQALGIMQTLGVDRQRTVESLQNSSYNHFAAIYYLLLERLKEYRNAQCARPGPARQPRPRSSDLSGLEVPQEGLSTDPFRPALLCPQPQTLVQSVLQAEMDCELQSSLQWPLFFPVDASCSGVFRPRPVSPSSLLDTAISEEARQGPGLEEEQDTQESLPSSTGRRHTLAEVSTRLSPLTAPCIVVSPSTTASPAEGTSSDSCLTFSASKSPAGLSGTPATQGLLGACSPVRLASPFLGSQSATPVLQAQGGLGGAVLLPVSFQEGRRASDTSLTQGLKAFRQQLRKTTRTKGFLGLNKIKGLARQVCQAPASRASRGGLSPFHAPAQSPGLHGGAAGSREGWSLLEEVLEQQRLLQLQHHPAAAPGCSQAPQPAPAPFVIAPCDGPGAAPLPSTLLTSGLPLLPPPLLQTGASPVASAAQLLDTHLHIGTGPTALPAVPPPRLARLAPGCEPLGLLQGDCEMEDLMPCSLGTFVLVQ
Sequence of Tyrosine-protein kinase Lck (Homo sapiens) (P06239 2-509 limits assumed): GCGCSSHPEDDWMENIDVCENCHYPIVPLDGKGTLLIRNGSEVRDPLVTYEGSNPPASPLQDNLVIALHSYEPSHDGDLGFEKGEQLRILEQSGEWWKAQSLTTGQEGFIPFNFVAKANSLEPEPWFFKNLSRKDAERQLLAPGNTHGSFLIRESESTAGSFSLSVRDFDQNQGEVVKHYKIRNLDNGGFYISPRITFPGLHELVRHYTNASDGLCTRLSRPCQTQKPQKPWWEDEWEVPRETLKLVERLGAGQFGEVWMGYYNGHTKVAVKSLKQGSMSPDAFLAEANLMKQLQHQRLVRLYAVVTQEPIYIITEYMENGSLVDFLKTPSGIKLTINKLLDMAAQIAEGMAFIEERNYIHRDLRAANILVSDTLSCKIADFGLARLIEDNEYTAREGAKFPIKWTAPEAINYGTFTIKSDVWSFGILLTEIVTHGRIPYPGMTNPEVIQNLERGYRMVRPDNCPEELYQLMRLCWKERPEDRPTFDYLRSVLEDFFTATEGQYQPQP
Sequence of Serine/threonine-protein kinase PAK 1 (Homo sapiens) (Q13153 whole entry): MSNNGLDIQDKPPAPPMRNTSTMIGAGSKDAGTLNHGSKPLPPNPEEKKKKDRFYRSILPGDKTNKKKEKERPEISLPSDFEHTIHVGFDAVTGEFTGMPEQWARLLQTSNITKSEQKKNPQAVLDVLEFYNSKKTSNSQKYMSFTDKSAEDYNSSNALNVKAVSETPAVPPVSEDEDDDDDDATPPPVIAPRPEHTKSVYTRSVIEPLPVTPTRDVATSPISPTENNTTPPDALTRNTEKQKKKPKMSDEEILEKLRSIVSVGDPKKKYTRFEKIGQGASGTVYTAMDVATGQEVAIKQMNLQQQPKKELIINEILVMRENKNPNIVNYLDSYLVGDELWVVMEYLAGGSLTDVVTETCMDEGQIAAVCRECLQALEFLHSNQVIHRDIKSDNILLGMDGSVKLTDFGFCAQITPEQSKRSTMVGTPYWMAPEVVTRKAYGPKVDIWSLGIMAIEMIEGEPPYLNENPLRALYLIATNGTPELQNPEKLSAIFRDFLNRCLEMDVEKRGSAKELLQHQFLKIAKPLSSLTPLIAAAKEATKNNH
Sequence of NT-3 growth factor receptor (Homo sapiens) (Q16288 32-839 limits assumed): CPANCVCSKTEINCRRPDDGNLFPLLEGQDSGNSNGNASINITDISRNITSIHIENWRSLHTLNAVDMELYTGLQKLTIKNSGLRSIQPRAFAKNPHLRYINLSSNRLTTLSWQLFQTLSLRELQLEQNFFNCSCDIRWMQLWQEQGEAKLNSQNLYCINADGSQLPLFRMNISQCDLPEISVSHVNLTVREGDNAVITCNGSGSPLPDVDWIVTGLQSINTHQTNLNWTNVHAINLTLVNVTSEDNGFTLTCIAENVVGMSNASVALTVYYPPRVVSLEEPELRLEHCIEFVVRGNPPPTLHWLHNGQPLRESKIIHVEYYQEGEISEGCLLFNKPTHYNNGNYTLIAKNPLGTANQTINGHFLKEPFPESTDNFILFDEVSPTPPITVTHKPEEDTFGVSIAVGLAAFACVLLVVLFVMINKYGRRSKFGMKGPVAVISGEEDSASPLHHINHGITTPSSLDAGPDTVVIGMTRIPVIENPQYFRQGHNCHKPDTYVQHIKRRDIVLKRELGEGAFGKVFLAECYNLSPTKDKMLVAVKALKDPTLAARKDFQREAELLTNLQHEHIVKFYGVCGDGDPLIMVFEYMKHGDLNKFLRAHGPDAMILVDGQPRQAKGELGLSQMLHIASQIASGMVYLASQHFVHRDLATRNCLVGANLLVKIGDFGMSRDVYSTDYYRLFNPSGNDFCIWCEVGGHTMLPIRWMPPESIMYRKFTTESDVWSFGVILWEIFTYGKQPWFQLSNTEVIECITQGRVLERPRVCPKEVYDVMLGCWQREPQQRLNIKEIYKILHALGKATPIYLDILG
Sequence of Myosin light chain kinase 2, skeletal/cardiac muscle (Homo sapiens) (Q9H1R3 whole entry): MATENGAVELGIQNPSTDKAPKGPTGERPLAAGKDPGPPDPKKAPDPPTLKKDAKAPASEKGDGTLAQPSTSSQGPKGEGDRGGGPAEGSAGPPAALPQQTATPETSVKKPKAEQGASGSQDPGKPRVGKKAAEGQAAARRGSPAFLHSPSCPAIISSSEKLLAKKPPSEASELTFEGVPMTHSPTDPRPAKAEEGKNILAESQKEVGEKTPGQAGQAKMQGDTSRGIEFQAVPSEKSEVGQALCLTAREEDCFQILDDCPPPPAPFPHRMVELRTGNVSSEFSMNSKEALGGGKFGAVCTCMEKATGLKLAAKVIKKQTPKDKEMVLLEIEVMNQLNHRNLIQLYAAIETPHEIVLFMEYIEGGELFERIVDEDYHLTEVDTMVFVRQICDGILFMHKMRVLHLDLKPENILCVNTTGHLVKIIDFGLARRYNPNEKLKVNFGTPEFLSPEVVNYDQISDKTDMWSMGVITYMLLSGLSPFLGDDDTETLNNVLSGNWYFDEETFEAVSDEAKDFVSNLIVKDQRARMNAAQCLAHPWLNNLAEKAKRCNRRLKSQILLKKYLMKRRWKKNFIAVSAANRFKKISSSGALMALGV

With `C[C@@H](c1ccccc1)n1nnc2cnc3ccc(-c4cnc5[nH]ccc5c4)cc3c21`, in assay [1], the inhibition result was “Dose-dependent effect”. The Activity in assay [2] stood at 8%; in assay [3], 44%; in assay [4] it was 50%; in assay [5] it was 129%; in [6] it was 120%; in assay [7], 50%. Further, the Activity in assay [8] was 68%; in assay [9] it was 4%; in assay [10], 91%; in assay [11], 70%; in assay [12], 92%; in [13] it was 69%. Besides, the Activity turned out to be 83% in [14]; 113% in assay [15]; 8% in assay [16]; 85% in [17]; 2% in [18]; 4% in [19]. Further, the Activity in [20] was 8%.
